In the library only some 1.7% were active in any assay of this set; here they are far more common.
EBNA-1 inh: EBNA-1 DNA-binding inhibitors, primary screen, biochemical, fluorescence polarization | inhibition, % at 14.8 µM | hit rate 0.34% among 300,000; in the data active = inhibition above about 28%
ZTA counter: ZTA (EBV) inhibition in EBNA-1 counter-screen. ZTA-DNA binding, fluorescence polarization. inhibition, % at 11 µM. hit rate 0.15% among 320,000. P03206; in the data active = inhibition above about 33%
Target sequence (P03206 whole entry, looked up): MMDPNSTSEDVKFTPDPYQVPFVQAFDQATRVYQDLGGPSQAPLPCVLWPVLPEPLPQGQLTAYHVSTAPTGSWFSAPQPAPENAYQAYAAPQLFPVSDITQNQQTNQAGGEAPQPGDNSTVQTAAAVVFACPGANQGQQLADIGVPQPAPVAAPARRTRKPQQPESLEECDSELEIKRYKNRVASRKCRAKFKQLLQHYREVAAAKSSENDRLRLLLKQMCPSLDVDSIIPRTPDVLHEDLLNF
PREPL inh: PREPL enzyme inhibitors, primary screen, biochemical, fluorescence polarization. AID 2751, 2010. recombinant PREPL, fluorescence polarization activity-based probe. inhibition, % at 5.96 µM. Prolyl endopeptidase-like (Homo sapiens), Q4J6C6. hit rate 0.68% among 320,000; in the data active = inhibition above about 43%
UBC13 inh: UBC13 polyubiquitin chain formation inhibitors, primary screen, biochemical, TR-FRET, uHTS; inhibition, % at 20 µM; hit rate 0.47% among 330,000; in the data active = inhibition above about 45%, passing the limit was not always enough; inconclusive = no clear call, values can overlap the other calls
Target sequence (P61088 whole entry, looked up): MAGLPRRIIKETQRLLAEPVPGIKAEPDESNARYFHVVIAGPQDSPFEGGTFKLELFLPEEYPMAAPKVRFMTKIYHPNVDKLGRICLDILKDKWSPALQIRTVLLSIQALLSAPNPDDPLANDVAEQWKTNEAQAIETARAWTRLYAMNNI
Apaf1 inhib: inhibitors of human Apaf-1 apoptosome, primary screen, biochemical, DEVD-Rh110 fluorescence, uHTS; Apoptotic protease-activating factor 1 (Homo sapiens), O14727; reconstituted apoptosome caspase-3 activity; inhibition, % at 20 µM; hit rate 0.71% among 330,000; AID 489030, 2010; active = inhibition of at least 40% at 20 µM
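detection = Rh110 fluorescence intensity | test system = biochemical Apaf-1 apoptosome reconstitution | also added = cytochrome c and DEVD-Rh110 substrate | schedule = 30 min plus 50 min, RT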
Apaf-1 inh conf: Apaf-1 inhibitors, single-dose retest, confirmation, biochemical, fluorescence, DEVD-Rh110, 20 µM; shares compounds with Apaf1 inhib; reconstituted apoptosome, caspase-3 DEVD-Rh110 fluorescence; inhibition, % at 20 µM; hit rate 25% among 1,800; AID 504614, 2011;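 active = mean inhibition of at least 40% at 20 µM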
Rh110 interf inh: Rh110 fluorescence interference by putative Apaf-1 inhibitors, confirmation, artefact control for Apaf-1 inhibitor project, biochemical, 20 µM. activation (fluorescence interference), % at 20 µM. 1,800 tested, under 10 active. AID 504615, 2011. quenched caspase reaction. shares compounds with Apaf1 inhib;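 active = signal rise of 40% or more at 20 µM, treated as a fluorescence artifact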
Fluor interf inh: fluorescence interference of Apaf-1 inhibitor hits, dose response, artefact control for Apaf-1 inhibitor project. shares compounds with Apaf1 inhib. IC50, µM. AID 588538, 2011. 460 tested, under 10 active. fluorescence interference counterscreen, Apaf-1 assay format; call rule not given here
A number is an active result; . = inactive; ? = inconclusive; / = no result given.

SMILES	EBNA-1 inh	ZTA counter	PREPL inh	UBC13 inh	Apaf1 inhib	Apaf-1 inh conf	Rh110 interf inh	others
Cc1ccc(CN2CC(C(=O)N3CCN(S(=O)(=O)c4ccc(C)cc4C)CC3)CC2=O)cc1 (stereo not given)	/	.	.	.	48	.	.
CCCn1c(=O)c(C(=O)OCC)c(O)c2cc(Br)ccc21	.	.	.	.	.	/	/
Cc1cc(C)nc(-n2nc(C)cc2NC(=O)CN2CCc3ccccc3C2)n1	.	.	.	.	54	.	.
C#CCOCCOCCOCCNc1nc(N2CCN(C(=O)[C@H]([C@@H](C)CC)n3cc([C@@H](N)CC(C)C)nn3)CC2)nc(N2CCN(C(=O)[C@H](CCCCN)n3cc([C@@H](N)C(C)CC)nn3)CC2)n1 (stereo not given in full)	.	.	.	.	.	/	/
Cc1ccccc1NC(=O)C(C)OC(=O)C1CC(=O)N(Cc2ccco2)C1 (stereo not given)	/	.	.	.	.	/	/
CN(CC(=O)Nc1cccc(F)c1)C(=O)c1sc2ccccc2c1Cl	/	.	.	.	57	.	.
S=c1[nH]c2cc(Cl)c3cccnc3c2o1	.	.	.	.	46.2	.	.
CCN(CC)c1ccc(S(=O)(=O)N2CCCCC2)cc1NC(=O)C1CSC2(C)CCC(=O)N12 (stereo not given)	/	.	.	.	51	.	.
CCN1CCCC1CNC(=O)c1cc2c(-c3ccc(Cl)cc3)nn(C)c2s1 (stereo not given)	.	.	.	.	49	.	.
OCCSc1nc(-c2ccccc2)nc2c1CCC2	.	.	.	.	.	/	/
Clc1ccc(-c2nc(Cc3ccccc3Cl)no2)cc1	.	.	.	.	.	/	/
Cc1[nH]n(-c2ccccc2)c(=O)c1C(C[N+](=O)[O-])c1ccccc1Cl (stereo not given)	.	.	.	.	79.1	.	.
CN(Cc1c(F)cccc1Cl)C(=O)c1ccc(COc2ccccc2)cc1	.	.	.	.	53	.	.
CCN1CCN(CCNC(=O)c2ccc(/C=C3\Sc4ccccc4N(Cc4ccccc4F)C3=O)cc2)CC1	.	.	.	.	41.3	.	.
C#CCOCCOCCOCCNc1nc(N2CCN(C(=O)[C@H]([C@@H](C)CC)n3cc([C@@H](N)CO)nn3)CC2)nc(N2CCN(C(=O)[C@H](CCCCN)n3cc([C@@H](N)C(C)CC)nn3)CC2)n1 (stereo not given in full)	.	.	.	.	.	/	/
COC(=O)CCC(=O)OC1(C)C(=O)C=C2C=C(C3CC3)N(CCCCO)C=C2C1=O (stereo not given)	.	.	.	.	64	58	.	Fluor interf inh=.
CC12CCC(=O)N1C(C(=O)Nc1ccccc1N1CCCCC1)CS2 (stereo not given)	/	.	.	.	48	.	.
COc1cccc(CN(C)C(=O)c2cc(S(=O)(=O)N3CCCCCC3)ccc2OC)c1	/	.	.	.	50.6	.	.
COc1ccc(/C=C/C(=O)OCC(=O)NCCCc2ccccc2)cc1OC	/	/	.	.	.	/	/
Clc1ccc(N=c2ssnc2Cl)nc1	.	.	.	.	54.7	66.9	.	Fluor interf inh=.
COc1ccccc1CNC(=O)CN1C(=O)NC(c2ccccc2)(c2ccc(C)c(C)c2)C1=O (stereo not given)	/	/	/	.	66	.	.
COc1cc(/C=C2\C(=N)N3N=C(N4CCOCC4)SC3=NC2=O)ccc1OC(=O)c1ccccc1	.	.	.	.	.	/	/
CCOC(=O)c1c(CN(C)C)n(C)c2c(O)c(N=NC(N)=O)c3ccc(Br)cc3c12	.	.	.	.	95	53	.	Fluor interf inh=.
CCOC(=O)c1ccc(NC(=O)CCN2C(=O)C3CC=CCC3C2=O)cc1 (stereo not given)	/	/	/	.	.	/	/
COc1ccc(-c2nc(-c3ccccc3)nc(N3CCN(C)CC3)c2C#N)cc1	.	.	.	.	41	.	.
SMILES	EBNA-1 inh	ZTA counter	PREPL inh	UBC13 inh	Apaf1 inhib	Apaf-1 inh conf	Rh110 interf inh	others
O=c1c2cc([N+](=O)[O-])cc([N+](=O)[O-])c2[nH]n1-c1ccccc1	.	.	.	.	.	/	/
COc1ccc(OC)c(-c2nc(C(=O)NC3CCN(Cc4ccccc4)CC3)cc3c2[nH]c2ccccc23)c1	.	.	.	.	.	/	/
Cc1cccc(N(C(=O)c2nsc(Cl)c2Cl)C(C(=O)NC2CCCC2)c2ccc(O)cc2)c1C (stereo not given)	.	.	.	.	.	/	/
COc1ccccc1CNC(=O)Cc1csc(NC(=O)Nc2ccccc2OC)n1	.	.	.	.	.	/	/
CN1CCN(S(=O)(=O)c2ccc3c4c(cccc24)C(=O)N3)CC1	.	.	.	.	.	/	/
COc1ccc(C2(C)NC(=O)N(CC(=O)Nc3ccc4[nH]c(=O)[nH]c4c3)C2=O)cc1 (stereo not given)	.	.	.	.	.	/	/
CCOC(=O)c1c(N)n(CCOC(=O)c2cccs2)c2nc3ccccc3nc12	.	.	.	.	95	.	.
CN(CC(=O)Nc1cccc(F)c1)C(=O)c1cccc2ccccc12	/	.	.	.	.	/	/
CCC[C@@H](CN[C@@H](CNC)C(C)C)NCCCCc1ccccc1	.	.	.	.	.	/	/
O=C(Nc1ccc2c(c1)OCCO2)c1c(F)cccc1F	.	.	.	.	.	/	/
COC(=O)CCC(=O)OC1(C)C(=O)C=C2C=C(C3CC3)N(CCc3ccccn3)C=C2C1=O (stereo not given)	.	.	.	.	53	.	.
CNc1oc(-c2ccccc2)nc1S(=O)(=O)c1ccc(C)cc1	.	.	.	.	.	/	/
Oc1c(Br)cc(C=Nc2ccc3nc(-c4ccccc4)[nH]c3c2)c(O)c1Br	.	.	.	.	64.9	.	.
O=C1/C(=C\c2ccc(-c3ccccc3[N+](=O)[O-])o2)C(c2ccccc2)=NN1c1ccccc1	.	.	.	.	44	.	.
CCN(CC)c1ccc(/C=C(\C#N)C(=O)NCc2ccco2)cc1	.	.	.	/	/	/	/
O=C1C(Cl)=C(N2CCC(C(=O)O)CC2)C(=O)c2ccccc21	.	.	.	.	75	53	.	Fluor interf inh=.
CC1=NN(c2ccc(C)cc2C)C(=O)C1C(c1ccccc1)C1C(=O)N(c2ccc(C)cc2C)N=C1C (stereo not given)	.	.	.	.	67	.	.
C#CCOCCOCCOCCNc1nc(N2CCN(C(=O)[C@H]([C@@H](C)CC)n3cc(CCCN=C(N)N)nn3)CC2)nc(N2CCN(C(=O)[C@H]([C@@H](C)CC)n3cc(CCCN=C(N)N)nn3)CC2)n1	/	/	/	.	.	/	/
CCOP(=O)(c1ccccc1)C(O)c1ccc([N+](=O)[O-])cc1 (stereo not given)	.	.	.	.	.	/	/
O=C(Nc1ccc(Nc2ccccc2)cc1)c1ccc(Br)cc1	.	.	.	.	.	/	/
COn1c2c(c3c4nonc4ccc31)CCCC2	.	.	.	.	47	52	.
COc1ccc(Cl)cc1N1C(=O)c2cccnc2C1=O	.	.	.	.	.	/	/

Assay outcomes deposited in PubChem BioAssay by several laboratories.
